Measured values published in ChEMBL document CHEMBL5136969, “A niclosamide-tobramycin hybrid adjuvant potentiates cefiderocol against P. aeruginosa” (2021).
Active and inactive are the calls of the source. No cut-off for these calls is given here.

Key:
[1] = system: Escherichia coli; assay: Potentiation of moxifloxacin-induced antibiotic activity against Escherichia coli ATCC 25922 assessed as MIC fold reduction at 8 ug/ml after 18 hrs by microbroth dilution method; type: functional; conditions: dose 8 µg/ml
Procedure, shortened: (§1)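 Adjuvant held at a fixed 8 μg/mL while the antibiotic was 2-fold serially diluted in Mueller-Hinton broth (MHB), per CLSI microbroth dilution. Overnight cultures were adjusted in saline to 0.5 McFarland, then diluted 1:50 in MHB to about 5 × 10^5 CFU/mL final, and incubated 18 h at 37 °C. MIC was the lowest concentration with no visible turbidity, confirmed at 590 nm. Fold potentiation = MIC alone / MIC with adjuvant.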

[2] = system: Escherichia coli; assay: Potentiation of ciprofloxacin-induced antibiotic activity against Escherichia coli ATCC 25922 assessed as MIC fold reduction at 8 ug/ml after 18 hrs by microbroth dilution method; type: functional; conditions: dose 8 µg/ml; procedure, shortened: as §1
[3] = system: Acinetobacter baumannii; assay: Potentiation of tobramycin-induced antibiotic activity against Acinetobacter baumannii ATCC 17978 assessed as MIC fold reduction at 8 ug/ml after 18 hrs by microbroth dilution method; type: functional; conditions: dose 8 µg/ml
[4] = system: Escherichia coli; assay: Potentiation of colistin-induced antibiotic activity against Escherichia coli ATCC 25922 assessed as MIC fold reduction at 8 ug/ml after 18 hrs by microbroth dilution method; type: functional; conditions: dose 8 µg/ml; procedure, shortened: as §1
[5] = system: Escherichia coli; assay: Potentiation of piperacilin-induced antibiotic activity against Escherichia coli ATCC 25922 assessed as MIC fold reduction at 8 ug/ml after 18 hrs by microbroth dilution method; type: functional; conditions: dose 8 µg/ml
[6] = system: Escherichia coli; assay: Potentiation of minocycline-induced antibiotic activity against Escherichia coli ATCC 25922 assessed as MIC fold reduction at 8 ug/ml after 18 hrs by microbroth dilution method; type: functional; conditions: dose 8 µg/ml; procedure, shortened: as §1
[7] = system: Pseudomonas aeruginosa; assay: Potentiation of erythromycin-induced antibiotic activity against Pseudomonas aeruginosa PAO1 assessed as MIC fold reduction at 8 ug/ml after 18 hrs by microbroth dilution method; type: functional; conditions: dose 8 µg/ml; procedure, shortened: as §1
[8] = system: Acinetobacter baumannii; assay: Potentiation of erythromycin-induced antibiotic activity against Acinetobacter baumannii ATCC 17978 assessed as MIC fold reduction at 8 ug/ml after 18 hrs by microbroth dilution method; type: functional; conditions: dose 8 µg/ml; procedure, shortened: as §1
[9] = system: Acinetobacter baumannii; assay: Potentiation of novobiocin-induced antibiotic activity against Acinetobacter baumannii ATCC 17978 assessed as MIC fold reduction at 8 ug/ml after 18 hrs by microbroth dilution method; type: functional; conditions: dose 8 µg/ml
[10] = system: Pseudomonas aeruginosa; assay: Potentiation of fosfomycin-induced antibiotic activity against Pseudomonas aeruginosa PAO1 assessed as MIC fold reduction at 8 ug/ml after 18 hrs by microbroth dilution method; type: functional; conditions: dose 8 µg/ml; procedure, shortened: as §1
[11] = system: Acinetobacter baumannii; assay: Potentiation of pleuromutilin-induced antibiotic activity against Acinetobacter baumannii ATCC 17978 assessed as MIC fold reduction at 8 ug/ml after 18 hrs by microbroth dilution method; type: functional; conditions: dose 8 µg/ml
[12] = system: Escherichia coli; assay: Potentiation of sulfamethoxazole-induced antibiotic activity against Escherichia coli ATCC 25922 assessed as MIC fold reduction at 8 ug/ml after 18 hrs by microbroth dilution method; type: functional; conditions: dose 8 µg/ml
[13] = system: Pseudomonas aeruginosa; assay: Potentiation of ceftazidime-induced antibiotic activity against MDR clinical isolate Pseudomonas aeruginosa PA259 assessed as MIC fold reduction at 8 ug/ml after 18 hrs by microbroth dilution method; type: functional, organism-based; conditions: dose 8.0 µg/ml; procedure, shortened: as §1
[14] = system: Pseudomonas aeruginosa; assay: Antibacterial activity against colistin-resistant clinical isolate Pseudomonas aeruginosa PA91433 assessed as reduction in bacterial growth after 18 hrs by microbroth dilution method; type: functional
Procedure, shortened: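 Broth microdilution per CLSI in Mueller-Hinton broth (MHB). Overnight cultures were adjusted to 0.5 McFarland in saline, diluted 1:50 in MHB, and added at about 5 × 10^5 CFU/mL final to equal volumes of 2-fold serial dilutions of agent. Incubation was 18 h at 37 °C. MIC was the lowest concentration with no visible turbidity, confirmed by absorbance at 590 nm.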

[15] = system: Pseudomonas aeruginosa; assay: Antibacterial activity against […] Pseudomonas aeruginosa PAO1 assessed as reduction in bacterial growth after 18 hrs in presence of cefiderocol by microbroth dilution method; type: functional
Procedure, shortened: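 Checkerboard in MHB. Cefiderocol was 2-fold serially diluted along one axis and the adjuvant along the other. Inoculum was prepared from 0.5 McFarland saline suspensions diluted 1:50 in MHB, giving about 5 × 10^5 CFU/mL final. Plates ran 18 h at 37 °C, with turbidity confirmed at 590 nm. FIC = combination MIC ÷ MIC alone for each agent, and FIC index = sum of both. Interpretation: ≤0.5 synergy, >0.5–4 additive, >4 antagonism.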

[16] = system: Acinetobacter baumannii; assay: Antibacterial activity against Acinetobacter baumannii AB031 assessed as potentiation of cefiderocol antibacterial activity by measuring FIC after 18 hrs by microbroth dilution method; type: functional
Procedure, shortened: (§2)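 Checkerboard in Mueller-Hinton broth: cefiderocol 2-fold diluted on one axis, adjuvant 2-fold on the other. Overnight cultures were adjusted to 0.5 McFarland in saline, diluted 1:50 in MHB, and inoculated at about 5 × 10^5 CFU/mL. Incubation was 18 h at 37 °C. Turbidity was read visually and confirmed at 590 nm. FIC index = FIC of antibiotic + FIC of adjuvant; ≤0.5 synergy, >4 antagonism.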

[17] = system: Acinetobacter baumannii; assay: Antibacterial activity against Acinetobacter baumannii AB92247 assessed as potentiation of cefiderocol antibacterial activity by measuring FIC after 18 hrs by microbroth dilution method; type: functional; procedure, shortened: as §2
[18] = system: Klebsiella pneumoniae; assay: Antibacterial activity against Klebsiella pneumoniae KP116381 assessed as reduction in bacterial growth after 18 hrs by microbroth dilution method; type: functional
Procedure, shortened: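 CLSI broth microdilution. Overnight cultures were adjusted in saline to 0.5 McFarland, diluted 1:50 in Mueller-Hinton broth (MHB), and inoculated at about 5 × 10^5 CFU/mL. Agents were 2-fold serially diluted in MHB, mixed 1:1 with inoculum, and held at 37 °C for 18 h. MIC was the lowest concentration with no visible turbidity, confirmed at 590 nm.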

[19] = system: Enterobacter cloacae; assay: Antibacterial activity against Enterobacter cloacae 117029 assessed as reduction in bacterial growth after 18 hrs by microbroth dilution method; type: functional
Procedure, shortened: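 CLSI microbroth dilution in MHB. Overnight cultures were adjusted to 0.5 McFarland in saline, diluted 1:50, and inoculated at about 5 × 10^5 CFU/mL. Agents were 2-fold serially diluted and incubated 18 h at 37 °C. MIC is the lowest concentration without visible turbidity, confirmed by absorbance at 590 nm. Medium with and without cells served as controls.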

[20] = system: Escherichia coli; assay: Antibacterial activity against Escherichia coli ATCC 25922 assessed as reduction in bacterial growth after 18 hrs in presence of cefiderocol by microbroth dilution method; type: functional; procedure, shortened: as §2
[21] = system: Escherichia coli; assay: Antibacterial activity against Escherichia coli 107115 assessed as reduction in bacterial growth after 18 hrs in presence of cefiderocol by microbroth dilution method; type: functional; procedure, shortened: as §2
[22] = system: Enterobacter cloacae; assay: Antibacterial activity against Enterobacter cloacae 117029 assessed as reduction in bacterial growth after 18 hrs in presence of cefiderocol by microbroth dilution method; type: functional; procedure, shortened: as §2
[23] = system: Enterobacter cloacae; assay: Antibacterial activity against Enterobacter cloacae 118564 assessed as reduction in bacterial growth after 18 hrs in presence of cefiderocol by microbroth dilution method; type: functional; procedure, shortened: as §2
[24] = system: Enterobacter cloacae; assay: Antibacterial activity against Enterobacter cloacae 117029 assessed as potentiation of cefiderocol antibacterial activity by measuring FIC after 18 hrs by microbroth dilution method; type: functional; procedure, shortened: as §2
[25] = system: Pseudomonas aeruginosa; assay: Potentiation of antibiotic activity against Pseudomonas aeruginosa PA259 assessed as MIC fold reduction in ID-CAMHB condition at 8 ug/ml after 18 hrs by microbroth dilution method; conditions: dose 8.0 µg/ml

With NC[C@H]1O[C@H](O[C@H]2[C@H](OCCCCc3cn(-c4ccc(NC(=O)c5cc(Cl)ccc5O)cc4)nn3)[C@@H](O[C@H]3O[C@H](CO)[C@@H](O)[C@H](N)[C@H]3O)[C@H](N)C[C@@H]2N)[C@H](N)C[C@@H]1O the “fold change (FC)” value [1] was 4, the “fold change (FC)” value [2] was 4 and the “fold change (FC)” value [3] was 4. The “fold change (FC)” value [4] was 4, the “fold change (FC)” value [5] was 4 and the “fold change (FC)” value [6] was 4. For the same compound, the “fold change (FC)” value [7] was 4, the “fold change (FC)” value [8] was 4 and the “fold change (FC)” value [9] was 4. The “fold change (FC)” value [10] was 4, the “fold change (FC)” value [11] was 4 and the “fold change (FC)” value [12] was 4. For the same compound, the Activity [13] was “Active”, the MIC [14] was greater than 128 µg/mL and the MIC [15] was 0.5 µg/mL. The FIC [16] was 0.5, the FIC [17] was 0.5 and the MIC [18] was greater than 128 µg/mL. For the same compound, the MIC [19] was greater than 128 µg/mL, the MIC [20] was 0.25 µg/mL and the MIC [21] was 0.25 µg/mL. The MIC [22] was 4 µg/mL, the MIC [23] was 0.25 µg/mL and the FIC [24] was 0.5. For the same compound, the Activity [25] was “Active”.
